# According to PubChem BioAssay AID686992 (Broad Institute, 2013):
# Where “and” joins values, the source holds several entries; their conditions need not be identical. Identical values can stand only once. Out of some 260,000 compounds screened, about 960 (0.37%) were called active.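 Rule for the calls: active = mean E-selectin-positive cell signal at least 10% of the positive control, reached in at least 60% of replicates, without over 20% cell loss; inconclusive = no rule given, readout overlaps actives, possibly toxicity-flagged; inactive = the rest, including those meeting only one limit.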 Only a selection was taken, and actives are over-represented in it overall.
# Molecular target: E-selectin (Homo sapiens) (UniProt P16581)
# Sequence (P16581 whole entry, looked up): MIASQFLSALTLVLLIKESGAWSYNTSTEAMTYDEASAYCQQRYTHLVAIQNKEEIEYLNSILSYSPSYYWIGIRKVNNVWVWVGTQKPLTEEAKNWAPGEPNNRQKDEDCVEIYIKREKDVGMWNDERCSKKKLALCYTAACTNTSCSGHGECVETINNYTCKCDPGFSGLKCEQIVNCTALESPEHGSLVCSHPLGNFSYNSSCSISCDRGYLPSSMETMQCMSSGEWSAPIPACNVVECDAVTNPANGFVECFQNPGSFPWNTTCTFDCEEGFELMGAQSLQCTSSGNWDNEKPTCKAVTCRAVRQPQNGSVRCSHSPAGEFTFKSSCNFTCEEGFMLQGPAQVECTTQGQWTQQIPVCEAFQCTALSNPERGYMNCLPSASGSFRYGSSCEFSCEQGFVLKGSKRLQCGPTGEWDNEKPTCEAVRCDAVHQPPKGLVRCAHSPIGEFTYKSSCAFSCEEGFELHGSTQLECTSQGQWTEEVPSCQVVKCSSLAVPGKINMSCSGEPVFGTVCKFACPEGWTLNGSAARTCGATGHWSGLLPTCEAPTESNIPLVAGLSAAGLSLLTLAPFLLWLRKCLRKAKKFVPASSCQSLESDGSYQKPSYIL
# Assay: E-selectin induction in HUVECs, primary screen, imaging, HUVEC, immunofluorescence imaging, single point (AID 686992);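 note: signal is the percent of cells scored E-selectin positive by PE staining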
# Conditions: at 7.58 µM, stronger effect = higher value, normalized: neutral wells 0, TNF-alpha wells 100
# In short: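 Material: HUVEC primary endothelial cells; Amount: 3,000 cells per well; Dosing: single concentration; Medium: EGM-2 growth medium on 0.1% gelatin-coated wells; Read-out basis: percent E-selectin-positive cells; Signal: immunofluorescence imaging; Control set: TNF-alpha, DMSO.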
row,Compound,activation
1,COc1ccc(C2/C(=C(/O)c3ccccc3)C(=O)C(=O)N2C)c(OC)c1 (stereo not drawn),0.122% (inactive)
2,CCCC(=O)Nc1ccc2c(c1)C(=O)N(C)[C@@H]1CC[C@H](CC(=O)Nc3cn(C)nc3C)O[C@H]1CO2,-0.018% (inactive)
3,C[C@@H]1CN([C@H](C)CO)C(=O)c2cccc(NC(=O)Nc3cccc4ccccc34)c2O[C@@H]1CN(C)C(=O)Nc1cccc2ccccc12,-0.224% (inactive)
4,C[C@H]1CN([C@@H](C)CO)C(=O)c2cccc(NS(=O)(=O)c3cn(C)cn3)c2O[C@H]1CN(C)C(=O)Nc1ccc2c(c1)OCO2,-9.5% (inactive)
5,O=C(C[C@@H]1C[C@H]2c3cc(NC(=O)NC4CCCC4)ccc3O[C@H]2[C@@H](CO)O1)NC1CCCCC1,0.37% (inactive)
6,CCc1nc2c(OCCOc3ccccc3)cccn2c1N(C)C(=O)c1ccc(OC)cc1,-0.197% (inactive)
7,CO[C@H]1CN(C)C(=O)c2cc(NC(=O)c3cc(C)on3)ccc2OC[C@@H](C)N(C(C)=O)C[C@H]1C,-0.127% (inactive)
8,CS(=O)(=O)N1[C@H](CO)[C@H](c2ccccc2)C12CN(C(=O)C1CC1)C2,0.098% (inactive)
9,Cc1nc(CN(C)C(=O)CC2C(=O)NCCN2Cc2ccc(F)cc2)cs1 (stereo not drawn),-0.598% (inactive)
10,Cc1ccc(S(=O)(=O)N2CCN(C(=O)Cc3sc(C)nc3-c3ccc(F)cc3)CC2)c(C)c1,62.2% (active)
11,O=C(Nc1ccc(Br)cc1)c1cc(S(=O)(=O)Nc2ccccn2)ccc1Cl,0.225% (inactive)
12,C[C@H]1CN([C@@H](C)CO)C(=O)Cc2cc(NC(=O)CCC(F)(F)F)ccc2O[C@H]1CN(C)C(=O)NC1CCCCC1,0.0445% (inactive)
13,COc1cccc(-c2nc3nc(C)cc(C)n3c2NC2CCCCC2)c1,-0.154% (inactive)
14,C[C@@H]1CN([C@H](C)CO)C(=O)c2cccc(NC(=O)Nc3ccccc3)c2O[C@@H]1CN(C)C(=O)NC1CCCCC1,0.168% (inactive)
15,C[C@@H]1CN([C@H](C)CO)C(=O)c2cccc(NS(C)(=O)=O)c2O[C@@H]1CN(C)C(=O)Nc1cccc2ccccc12,91.3% (active)
16,COc1ccc(-c2nn(-c3ccccc3)cc2/C=N/Nc2ccccn2)cc1OC,-1.26% (inactive)
17,C[C@@H]1CN([C@H](C)CO)C(=O)Cc2cc(NC(=O)Nc3ccccc3)ccc2O[C@H]1CN(C)Cc1ccc(Cl)c(Cl)c1,0.392% (inactive)
18,Cc1nc(-c2ccc(F)cc2)c(CC(=O)Nc2cc(S(=O)(=O)N3CCCCC3)ccc2C)s1,-1.09% (inactive)
19,COc1ccc(N2CCN(C(=O)CNC(=O)c3ccc(Br)o3)CC2)cc1,-0.05% (inactive)
20,C[C@H]1CN([C@@H](C)CO)C(=O)c2cccc(NS(=O)(=O)c3cn(C)cn3)c2O[C@@H]1CN(C)C(=O)Nc1ccc(F)cc1,46.9% (active)
21,Cc1nc(N2CCC(C)CC2)c2c(C)c(C(=O)Nc3cc(F)ccc3C)sc2n1,0.651% (inactive)
22,CC(Sc1ccc(S(=O)(=O)N2CCN(C)CC2)cn1)C(=O)NC1CCCC(C)C1C (stereo not drawn),-0.0545% (inactive)
23,CN(C)C(=O)c1ccc(-c2ccccc2[C@H]2[C@@H](CO)N(C(=O)C3CCCCC3)[C@H]2C#N)cc1,0.141% (inactive)

row,Compound,activation
1,C[C@@H]1CN([C@H](C)CO)C(=O)Cc2cc(NC(=O)Cc3cn(C)c4ccccc34)ccc2O[C@@H]1CN(C)Cc1ccc(C(F)(F)F)cc1,275% (active)
2,Cc1ccc(Nc2nc(-c3sc(NC(=O)c4ccccc4)nc3C)cs2)cc1,0.138% (inactive)
3,CO[C@H]1CN(C)C(=O)c2ccc(NC(=O)CC(F)(F)F)cc2OC[C@H](C)N(C(=O)C2CC2)C[C@H]1C,-0.112% (inactive)
4,COCC(=O)N1[C@H](C(=O)N2CCN(C)CC2)[C@@H](CO)[C@@H]2Cn3c(ccc(C4=CCCC4)c3=O)[C@@H]21,0.129% (inactive)
5,CNS(=O)(=O)c1ccc(NC(=O)C2CC(=O)N(c3ccc(Cl)cc3)C2)cc1 (stereo not drawn),35.7% (active)
6,O=C(COC(=O)CCc1c[nH]c2ccccc12)Nc1cccc(Cl)c1,5.9% (inactive)
7,C[C@H]1CN([C@@H](C)CO)C(=O)Cc2cc(NC(=O)C3CC3)ccc2O[C@@H]1CN(C)S(=O)(=O)c1cccs1,55.7% (active)
8,COc1ccc(S(=O)(=O)NCCOc2ccccc2)cc1F,-0.118% (inactive)
9,COc1ccc2c(c1)c(=Cc1ccc(N(C)C)cc1)c1cc(-c3ccccc3)[n+](C)n12,197% (active)
10,CCCc1ccc(S(=O)(=O)N2CCN(C(=O)c3cc(C)on3)CC2)cc1,-0.187% (inactive)
11,CO[C@H]1CN(C)C(=O)c2ccc(NC(C)=O)cc2OC[C@@H](C)N(C(=O)c2ccncc2)C[C@@H]1C,0.486% (inactive)
12,Cc1cc(S(=O)(=O)c2cc3ccc(O)c(C)c3oc2=O)ccc1F,69.9% (active)
13,CN(Cc1cccc2ncccc12)C(=O)CC1C(=O)NCCN1Cc1ccc(F)cc1 (stereo not drawn),365% (active)
14,O=C(c1ccccc1)N1C[C@H]2[C@@H](c3ccccc31)[C@H](CO)N2Cc1ccccc1F,0.376% (inactive)
15,CC1(C(=O)Nc2cccc3c2CCCC3)CCN1C(=O)C1(c2ccccc2)CC1 (stereo not drawn),0.283% (inactive)
16,C[C@H]1CN([C@@H](C)CO)C(=O)Cc2cc(NS(C)(=O)=O)ccc2O[C@@H]1CN(C)S(=O)(=O)c1cccs1,-0.124% (inactive)
17,CC(C)NC(=O)N(C)C[C@@H]1Oc2c(NC(=O)c3cnccn3)cccc2C(=O)N([C@@H](C)CO)C[C@@H]1C,88.4% (active)
18,CCOc1ccc(NC(=O)CC2C(=O)N(c3ccccc3)C(=O)N2CCOC)cc1 (stereo not drawn),-0.224% (inactive)
19,CCCNC(=O)c1cc2c(c(-c3cccc(-c4ccc(C#N)cc4)c3)n1)[C@@H](CCO)N(C(=O)CC)C2,1.79% (inactive)
20,O=C(O)C1CCC(CNS(=O)(=O)c2ccc(Br)cc2)CC1 (stereo not drawn),-0.071% (inactive)
21,CC(C)NC(=O)Nc1ccc2c(c1)C(=O)N([C@@H](C)CO)C[C@@H](C)[C@H](CN(C)Cc1ccc(-c3ccccc3)cc1)O2,0.764% (inactive)
22,N#C[C@@H]1[C@@H](c2ccccc2)[C@H](CO)N1C(=O)c1cc(Cl)cc(Cl)c1,0.0965% (inactive)
23,Nc1nc2c(ncn2[C@@H]2O[C@H](C(=O)N[C@@H](Cc3ccccc3)C(=O)NCc3ccccc3)[C@@H](O)[C@H]2O)c(=O)[nH]1,-0.0025% (inactive)

row,Compound,activation
1,CCOc1cnc(C(=O)NNC(=O)c2ccccc2Br)o1,180% (active)
2,C[C@H](CO)N1C[C@H](C)[C@@H](CN(C)S(=O)(=O)c2ccc(F)cc2)Oc2c(NC(=O)Nc3ccccc3)cccc2C1=O,0.238% (inactive) and 0.231% (inactive)
3,C[C@@H]1CN([C@H](C)CO)C(=O)c2cc(NC(=O)Nc3ccc4c(c3)OCO4)ccc2O[C@@H]1CN(C)Cc1ccc(C(F)(F)F)cc1,0.0795% (inactive)
4,COc1ccc(CCCNC(=O)C2Cc3c(-c4cccc(C(N)=O)c4)ccnc3O2)cc1 (stereo not drawn),0.751% (inactive)
5,O=S1(=O)CCN(C2CCCCCCCCCCC2)CC1,-0.851% (inactive)
6,Cc1cc2ccccc2n1CCNC(=O)COc1ccc2ccccc2c1,51.8% (active)
7,CC(C)C[C@H]1CN([C@@H](CC(C)C)CN2CCC[C@@H]2CN2C(=O)C(=O)NC[C@@H]2Cc2ccccc2)C(=O)C(=O)N1CCc1ccccc1,0.726% (inactive)
8,COCCn1c(SCC(=O)c2[nH]c(C)c(C(C)=O)c2C)nc2ccccc2c1=O,-0.059% (inactive)
9,CC(C)NC(=O)N(C)C[C@H]1Oc2ccc(NC(=O)CCC(F)(F)F)cc2CC(=O)N([C@@H](C)CO)C[C@@H]1C,50.4% (active)
10,NC(=S)NN=Cc1ccc(OC(=O)COc2cc(Cl)c(Cl)cc2Cl)cn1,0.0825% (inactive)
11,CC1CC(=O)Nc2ccccc2N1S(=O)(=O)c1cccs1 (stereo not drawn),28.3% (active)
12,COc1ccc(CCN2C(=O)N(c3ccc(OC)cc3)C(=O)C2CC(=O)Nc2ccc(OC)cc2)cc1 (stereo not drawn),4.19% (inactive)
13,O=C(NC[C@H]1[C@@H](c2ccccc2)[C@H](CO)N1CC1CC1)c1cccnc1,0.036% (inactive)
14,CCCCCCCNC(=O)C1(CC2CC(c3cccc(Br)c3)=NO2)CCN(C(=O)c2cc(OCC)c(OCC)c(OCC)c2)CC1 (stereo not drawn),0.076% (inactive)
15,COc1ccc2sc(-c3ccc(N(C)C)cc3)c(C#CCO)c2c1,0.712% (inactive)
16,O=C(CNS(=O)(=O)c1ccccc1)N1CCN(C(=O)c2ccco2)CC1,0.056% (inactive)
17,O=C(c1cccnc1)N1C[C@@H]2[C@H](c3ccccc31)[C@@H](CO)N2C(=O)Nc1ccc(F)cc1,0.778% (inactive)
18,C[C@@H]1CN([C@@H](C)CO)C(=O)c2cc(Br)cnc2O[C@@H]1CN(C)C(=O)C1CCCCC1,-0.284% (inactive) and 0.234% (inactive)
19,CC(C)C[C@H]1CN([C@@H](Cc2ccccc2)CN2CCC[C@@H]2CN2C(=O)C(=O)NC[C@@H]2Cc2ccc(O)cc2)C(=O)C(=O)N1CCc1ccccc1,9.99% (inactive)
20,COc1ccc2c3c(n(C)c2c1)[C@@H](CO)N(C(=O)c1cnccn1)CC31CCN(C(C)=O)CC1,-0.0775% (inactive)
21,O=C(NC1CCCC1)[C@@H]1[C@@H](CO)[C@@H]2Cn3c(ccc(-c4ccc(F)cc4)c3=O)[C@H]1N2Cc1cocn1,0.192% (inactive)
22,Cn1c(Nc2ccc(F)cc2)nc2cc(-c3ccsc3)sc2c1=O,0.0175% (inactive)
